The source made the active and inactive calls.
What follows are molecules tested on Rattus norvegicus (assay: Neurobiological activity in Sprague-Dawley rat assessed as increase in number of rat choosing drug associated lever at 0.25 to 0.625 mg/kg, ip treated 15 mins prior to test by drug discrimination test). Conditions: not given.
Type: functional, organism-based
Method in brief: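 Male Sprague-Dawley rats (n=13), water-restricted to 80-90% free-feeding weight, trained in a two-lever water-reinforced task (FR 20) to discriminate 0.75 mg/kg WAY163909 ip from saline (1 mL/kg). Test drug given ip 15 min before the 15-min session. Read-out is the percentage of rats choosing the drug lever. ED50 is taken from log-probit analysis.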
`c1cc2c3c(c1)[C@H]1CCC[C@H]1N3CCNC2` was tested, and the Activity was “Active”.

Each molecule was assayed on Rattus norvegicus (assay: Neurobiological activity in Sprague-Dawley rat assessed as increase in number of rat choosing drug associated lever at 0.5 mg/kg, ip treated 15 mins prior to test by drug discrimination test relative to control). Conditions: not given.
Type: functional
Method in brief: (§1)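 Male Sprague-Dawley rats (n = 13, 300–325 g) held at 80–90% free-feeding weight by water restriction. Trained to discriminate WAY163909 0.75 mg/kg ip from saline, 1 mL/kg, 15 min pretreatment. Two-lever, water-reinforced, FR20, 15 min sessions. Criterion ≥80% correct responding for 10 sessions. Test doses given ip 15 min pretest. Read-out: percentage of rats choosing the drug lever.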
In the case of `c1cc2c3c(c1)[C@H]1CCC[C@H]1N3CCNC2`, the Activity is reported as 46%.

Each molecule was assayed on Rattus norvegicus (assay: Neurobiological activity in Sprague-Dawley rat assessed as increase in number of rat choosing drug associated lever at 0.625 mg/kg, ip treated 15 mins prior to test by drug discrimination test relative to control). Conditions: not given.
Type: functional
Method in brief: as §1
Molecule `c1cc2c3c(c1)[C@H]1CCC[C@H]1N3CCNC2` has an Activity of 54%.

These molecules were tested on Rattus norvegicus (assay: Neurobiological activity in Sprague-Dawley rat assessed as increase in number of rat choosing drug associated lever at 0.75 mg/kg, ip treated 15 mins prior to test by drug discrimination test relative to control). Conditions: not given.
Type: functional
Method in brief: as §1
Work on `c1cc2c3c(c1)[C@H]1CCC[C@H]1N3CCNC2` yielded an Activity of 92%.

Each molecule was assayed on Rattus norvegicus (assay: Neurobiological activity in Sprague-Dawley rat assessed as increase in number of rat choosing drug associated lever at 1 mg/kg, ip treated 15 mins prior to test by drug discrimination test relative to control). Conditions: not given.
Type: functional
Method in brief: as §1
`c1cc2c3c(c1)[C@H]1CCC[C@H]1N3CCNC2` was tested, and the Activity was 100%.

What follows are molecules tested against T1, 5-hydroxytryptamine receptor 2C (Homo sapiens) (UniProt P28335) (assay: Positive allosteric modulation of human 5HT2CR expressed in CHO cells assessed as increase in 5-HT induced intracellular calcium release at 1 nM preincubated for 15 mins followed by 5-HT addition and measured at 1 secs interval for 360 secs by calcium 4 dye based FLIPR assay relative to 5-HT). Conditions: not given.
T1 sequence (whole entry): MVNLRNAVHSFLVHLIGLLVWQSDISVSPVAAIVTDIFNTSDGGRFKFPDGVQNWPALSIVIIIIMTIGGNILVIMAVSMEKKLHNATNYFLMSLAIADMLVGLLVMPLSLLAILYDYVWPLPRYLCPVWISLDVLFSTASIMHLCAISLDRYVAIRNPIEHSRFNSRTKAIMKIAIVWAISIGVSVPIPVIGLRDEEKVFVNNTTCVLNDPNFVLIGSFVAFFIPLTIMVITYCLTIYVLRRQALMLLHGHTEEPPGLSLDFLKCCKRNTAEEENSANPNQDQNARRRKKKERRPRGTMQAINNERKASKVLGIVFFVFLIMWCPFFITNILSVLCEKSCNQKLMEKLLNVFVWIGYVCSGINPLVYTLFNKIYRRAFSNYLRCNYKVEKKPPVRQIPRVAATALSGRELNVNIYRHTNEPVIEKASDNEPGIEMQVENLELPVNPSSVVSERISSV
Type: functional, cell-based
Method in brief: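 CHO cells stably expressing human unedited (INI) 5-HT2C receptor, serum-starved 3 h, then loaded 60 min at 37 °C with Calcium 4 dye and 2.5 mM probenecid in HBSS (pH 7.4). Compound added 15 min before 5-HT (10 pM–10 μM). FLIPR read every 1 s for 360 s; peak height; Emax by 4-parameter fit, 4–6 biological replicates in triplicate, relative to 5-HT alone.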
`O=C(N[C@H](CO)[C@H](O)c1ccccc1)[C@@H]1C[C@H](c2ccccc2)CCN1` was tested, and the Emax was 103%.
`O=C(N[C@H](CO)[C@H](O)c1ccccc1)[C@@H]1C[C@H](CCc2ccccc2)CCN1` gave an Emax of 110%.
In the case of `O=C(NCCN1CCOCC1)[C@@H]1C[C@H](C2CCCCC2)CCN1` (racemic), the Emax is reported as 121%.
`O=C(N[C@H](CO)[C@H](O)c1ccccc1)[C@H]1C[C@@H](CCc2ccccc2)CCN1` gave an Emax of 109%.
`O=C(NCCN1CCOCC1)[C@@H]1C[C@H](c2ccccc2)CCN1` (racemic) was tested, and the Emax was 114%.
In the case of `O=C(N[C@H](CO)[C@H](O)c1ccccc1)[C@H]1C[C@@H](c2ccccc2)CCN1`, the Emax is reported as 118%.
In the case of `O=C(NC(CO)CO)[C@@H]1C[C@H](CCc2ccccc2)CCN1` (relative stereo), the Emax is reported as 101%.
In the case of `O=C(NCCCN1CCOCC1)[C@@H]1C[C@H](CCC2CCCCC2)CCN1` (racemic), the Emax is reported as 118%.
Molecule `O=C(NCCCN1CCOCC1)[C@@H]1C[C@H](CCc2ccccc2)CCN1` (racemic) has an Emax of 118%.
With `Cc1ccc(CC[C@@H]2CCN[C@H](C(=O)N[C@H](CO)[C@H](O)c3ccccc3)C2)cc1` the Emax was 99.3%.
For `Cc1ccc(CC[C@H]2CCN[C@@H](C(=O)N[C@H](CO)[C@H](O)c3ccccc3)C2)cc1`, the Emax was 98.9%.
Molecule `O=C(NC[C@H](O)CO)[C@@H]1C[C@H](CCc2ccccc2)CCN1` has an Emax of 108%.
Work on `CC(C)(C)c1ccc(CC[C@H]2CCN[C@@H](C(=O)N[C@H](CO)[C@H](O)c3ccccc3)C2)cc1` yielded an Emax of 107%.
With `O=C(NC(CO)CO)[C@@H]1C[C@H](c2ccccc2)CCN1` (racemic) the Emax was 119%.
Molecule `O=C(NC(CO)CO)[C@@H]1C[C@H](C2CCCCC2)CCN1` (racemic) has an Emax of 119%.
With `CC(C)(C)c1ccc(CC[C@@H]2CCN[C@H](C(=O)N[C@H](CO)[C@H](O)c3ccccc3)C2)cc1` the Emax was 115%.
`O=C(NCCN1CCOCC1)[C@@H]1C[C@H](CCC2CCCCC2)CCN1` (racemic) showed an Emax of 110%.
`O=C(NCCN1CCOCC1)[C@@H]1C[C@H](CCc2ccccc2)CCN1` (racemic) gave an Emax of 94.2%.
In the case of `O=C(NC[C@H](O)CO)[C@@H]1C[C@H](CCC2CCCCC2)CCN1`, the Emax is reported as 110%.
For `O=C(NC(CO)CO)[C@@H]1C[C@H](CCC2CCCCC2)CCN1` (relative stereo), the Emax was 106%.
In the case of `O=C(NC[C@H](O)CO)[C@@H]1C[C@H](C2CCCCC2)CCN1` (mixture of isomers), the Emax is reported as 118%.

These molecules were tested against 5-HT2A receptor (Homo sapiens, UniProt P28223) (assay: Positive allosteric modulation of human 5HT2AR expressed in CHO cells assessed as increase in 5-HT induced intracellular calcium release at 1 nM preincubated for 15 mins followed by 5-HT addition and measured at 1 secs interval for 360 secs by calcium 4 dye based FLIPR assay relative to 5-HT). Conditions: CHO cells expressing human 5HT2AR.
Chain of 5-HT2A receptor (P28223 whole entry): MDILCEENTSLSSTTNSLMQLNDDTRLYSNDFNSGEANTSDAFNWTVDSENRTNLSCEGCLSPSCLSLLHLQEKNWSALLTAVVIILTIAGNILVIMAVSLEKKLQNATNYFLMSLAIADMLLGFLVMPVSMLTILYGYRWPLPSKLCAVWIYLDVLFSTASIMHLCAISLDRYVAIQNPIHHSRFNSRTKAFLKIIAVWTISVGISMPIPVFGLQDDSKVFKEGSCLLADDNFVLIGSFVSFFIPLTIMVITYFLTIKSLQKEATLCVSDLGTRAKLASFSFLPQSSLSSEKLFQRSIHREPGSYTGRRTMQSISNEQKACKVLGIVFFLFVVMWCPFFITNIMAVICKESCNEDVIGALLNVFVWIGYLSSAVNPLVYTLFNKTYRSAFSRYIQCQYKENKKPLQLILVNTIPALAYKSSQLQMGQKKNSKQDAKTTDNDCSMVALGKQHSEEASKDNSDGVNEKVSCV
Type: cell-based
Method in brief: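 CHO cells stably expressing human 5-HT2AR, serum-starved 3 h, then loaded with Calcium 4 dye plus 2.5 mM probenecid in HBSS (no Ca/Mg, pH 7.4) for 60 min at 37°C and 15 min at room temperature. Test compound added 15 min before 5-HT (10 pM-10 μM). FLIPR fluorescence read every 1 s for 360 s after 5-HT. Emax from 4-parameter fit, normalized to 5-HT maximum.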
`O=C(N[C@H](CO)[C@H](O)c1ccccc1)[C@@H]1C[C@H](CCc2ccccc2)CCN1` showed an Emax at 0.1 h, 0.001 µM of 104%.
Molecule `O=C(N[C@H](CO)[C@H](O)c1ccccc1)[C@H]1C[C@@H](c2ccccc2)CCN1` has an Emax at 0.1 h, 0.001 µM of 103%.
Work on `O=C(NCCCN1CCOCC1)[C@@H]1C[C@H](CCC2CCCCC2)CCN1` (racemic) yielded an Emax at 0.1 h, 0.001 µM of 97.2%.
`O=C(NCCCN1CCOCC1)[C@@H]1C[C@H](CCc2ccccc2)CCN1` (racemic) gave an Emax at 0.1 h, 0.001 µM of 97.9%.
For `O=C(NC(CO)CO)[C@@H]1C[C@H](c2ccccc2)CCN1` (racemic), the Emax at 0.1 h, 0.001 µM was 99.3%.
In the case of `O=C(NC[C@H](O)CO)[C@@H]1C[C@H](C2CCCCC2)CCN1` (mixture of isomers), the Emax at 0.1 h, 0.001 µM is reported as 97.8%.

The molecules below were run on Rattus norvegicus (assay: Neurobiological activity in ip dosed Sprague-Dawley rat assessed as increase in number of rat choosing drug associated lever treated 15 mins prior to test by drug discrimination test). Conditions: not given.
Type: functional
With `c1cc2c3c(c1)[C@H]1CCC[C@H]1N3CCNC2` the ED50 was 0.51 mg/kg.

What follows are molecules tested against T2, 5-hydroxytryptamine receptor 2C (Homo sapiens, UniProt P28335) (assay: Agonist activity at human 5HT2CR expressed in CHO cells assessed as increase in intracellular calcium release at 1 nM incubated for 15 mins measured at 1 secs interval for 120 secs by calcium 4 dye based FLIPR assay relative to 5-HT). Conditions: 0.001 µM.
T2 sequence (P28335 whole entry): T1 sequence (whole entry)
Type: cell-based
Method in brief: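 h5-HT2CR (unedited INI isoform) stably expressed in CHO cells; cells plated ~24 h, serum-free medium 3 h, then Calcium 4 dye with 2.5 mM probenecid in Ca/Mg-free HBSS pH 7.4 for 60 min at 37°C plus 15 min at room temperature. Compound given alone, read for 15 min before 5-HT. Peak fluorescence is expressed relative to the 5-HT Emax. 4-6 biological replicates, each in triplicate.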
With `O=C(N[C@H](CO)[C@H](O)c1ccccc1)[C@@H]1C[C@H](c2ccccc2)CCN1` the Activity was “Not Active”.
`O=C(N[C@H](CO)[C@H](O)c1ccccc1)[C@@H]1C[C@H](CCc2ccccc2)CCN1` was tested, and the Activity was “Not Active”.
With `O=C(NCCN1CCOCC1)[C@@H]1C[C@H](C2CCCCC2)CCN1` (racemic) the Activity was “Not Active”.
With `O=C(N[C@H](CO)[C@H](O)c1ccccc1)[C@H]1C[C@@H](CCc2ccccc2)CCN1` the Activity was “Not Active”.
In the case of `O=C(NCCN1CCOCC1)[C@@H]1C[C@H](c2ccccc2)CCN1` (racemic), the Activity is reported as “Not Active”.
`O=C(N[C@H](CO)[C@H](O)c1ccccc1)[C@H]1C[C@@H](c2ccccc2)CCN1` was tested, and the Activity was “Not Active”.
In the case of `O=C(NC(CO)CO)[C@@H]1C[C@H](CCc2ccccc2)CCN1` (relative stereo), the Activity is reported as “Not Active”.
With `O=C(NCCCN1CCOCC1)[C@@H]1C[C@H](CCC2CCCCC2)CCN1` (racemic) the Activity was “Not Active”.
`O=C(NCCCN1CCOCC1)[C@@H]1C[C@H](CCc2ccccc2)CCN1` (racemic) was tested, and the Activity was “Not Active”.
In the case of `Cc1ccc(CC[C@@H]2CCN[C@H](C(=O)N[C@H](CO)[C@H](O)c3ccccc3)C2)cc1`, the Activity is reported as “Not Active”.
For `Cc1ccc(CC[C@H]2CCN[C@@H](C(=O)N[C@H](CO)[C@H](O)c3ccccc3)C2)cc1`, the Activity was “Not Active”.
With `O=C(NC[C@H](O)CO)[C@@H]1C[C@H](CCc2ccccc2)CCN1` the Activity was “Not Active”.
With `CC(C)(C)c1ccc(CC[C@H]2CCN[C@@H](C(=O)N[C@H](CO)[C@H](O)c3ccccc3)C2)cc1` the Activity was “Not Active”.
With `O=C(NC(CO)CO)[C@@H]1C[C@H](c2ccccc2)CCN1` (racemic) the Activity was “Not Active”.
For `O=C(NC(CO)CO)[C@@H]1C[C@H](C2CCCCC2)CCN1` (racemic), the Activity was “Not Active”.
With `CC(C)(C)c1ccc(CC[C@@H]2CCN[C@H](C(=O)N[C@H](CO)[C@H](O)c3ccccc3)C2)cc1` the Activity was “Not Active”.
`O=C(NCCN1CCOCC1)[C@@H]1C[C@H](CCC2CCCCC2)CCN1` (racemic) was tested, and the Activity was “Not Active”.
For `O=C(NCCN1CCOCC1)[C@@H]1C[C@H](CCc2ccccc2)CCN1` (racemic), the Activity was “Not Active”.
In the case of `O=C(NC[C@H](O)CO)[C@@H]1C[C@H](CCC2CCCCC2)CCN1`, the Activity is reported as “Not Active”.
`CCCCCCCCCCC[C@@H]1CCN[C@H](C(=O)NCC(O)CO)C1` (relative stereo) was tested, and the Activity was “Not Active”.
In the case of `O=C(NC(CO)CO)[C@@H]1C[C@H](CCC2CCCCC2)CCN1` (relative stereo), the Activity is reported as “Not Active”.
In the case of `O=C(NC[C@H](O)CO)[C@@H]1C[C@H](C2CCCCC2)CCN1` (mixture of isomers), the Activity is reported as “Not Active”.
